# Assay results of several laboratories.
# Protocols differ between the studies behind these lines.
SMILES,target or system,assay,test system,setting,endpoint,result
O=c1cccc(C2CCCCC2)n1O,Cryptococcus gattii,microbial growth,,,MIC80,1.7 µM
CO/N=C(\C(=O)N[C@@H]1C(=O)N2C(C(=O)O)=C(CSC(=O)c3ccco3)CS[C@H]12)c1csc(N)n1,Salmonella enterica,microbial growth,CHOLERAESUIS,"20 h, pH 5.5",MIC,1 µg/mL
CC1=NN(CNC(=O)c2ccccn2)C(=O)C1=NNn1c(-c2ccccc2)nc2ccccc2c1=O,Salmonella enterica,"microbial growth, broth dilution",PARATYPHI,24 h,MIC,104 µM
Cc1cc(Cc2ccc(Cl)cc2)n(O)c(=O)c1,Cryptococcus gattii,microbial growth,,,MIC80,3 µM
O=C(N[C@H](CO)[C@H](O)c1ccc([N+](=O)[O-])cc1)C(Cl)Cl,Salmonella enterica,microbial growth,CHOLERAESUIS,"20 h, pH 7.2",MIC,4 µg/mL
CC(/C=C/C(O)=C1/C(=O)CNC1=O)=C\[C@@H](C)[C@H]1O[C@@]2(C)O[C@H](C(=O)[C@@H]3O[C@@]32C)[C@@H]1C,Bacillus cereus,microbial growth,,,MIC,6.25 µM
CC(C)C[C@H](NC(=O)OCc1ccccc1)C(=O)N[C@@H](CC(C)C)C(=O)N[C@@H](CC(C)C)C(=O)C(=O)Nc1cccc2c1CCC2,RPMI-8226,"cell growth or viability, MTS",,72 h,IC50,65.9 nM
Cc1cc(C2CCCCC2)n(O)c(=O)c1,Cryptococcus gattii,microbial growth,,,MIC80,2.3 µM
COc1cc(Cc2cnc(N)nc2N)cc(OC)c1OC,Shigella dysenteriae,"microbial killing, broth dilution",,48 h,MBC,32 µg/mL
CC1=NN(CNc2ccc(O)cc2)C(=O)C1=NNn1c(-c2ccccc2)nc2ccccc2c1=O,Salmonella enterica,"microbial growth, broth dilution",PARATYPHI,24 h,MIC,107 µM
Cc1cc(CC2CCCCC2)n(O)c(=O)c1,Cryptococcus gattii,microbial growth,,,MIC80,1.7 µM
CC(C)C[C@H](NC(=O)OCc1ccccc1)C(=O)N[C@@H](Cc1c[nH]c2ccccc12)C(=O)N[C@@H](CC(C)C)C(=O)C(=O)Nc1ccccc1,RPMI-8226,"cell growth or viability, MTS",,72 h,IC50,313 nM
CC1=NN(CNc2ccccn2)C(=O)C1=NNn1c(-c2ccccc2)nc2ccccc2c1=O,Salmonella enterica,"microbial growth, broth dilution",PARATYPHI,24 h,MIC,55.2 µM
C=C(C)[C@H]1Cc2c(ccc3c2O[C@@H]2COc4cc(OC)c(OC)cc4[C@@H]2C3=O)O1,ReNcell VM,"cell growth or viability, imaging",,24 h,IC50,~280 nM
CCCCCCCCCCCC(=O)OC[C@H]1O[C@@H](n2cc(C)c(=O)[nH]c2=O)C[C@@H]1OC(=O)c1ccc(C(C)(C)C)cc1,Bacillus cereus,"microbial growth, broth dilution",,,MIC,2 µg/mL
CC[C@H]1OC(=O)[C@H](C)[C@@H](O[C@H]2C[C@@](C)(OC)[C@@H](O)[C@H](C)O2)[C@H](C)[C@@H](O[C@@H]2O[C@H](C)C[C@H](N(C)C)[C@H]2O)[C@](C)(O)C[C@@H](C)C(=O)[C@H](C)[C@@H](O)[C@]1(C)O,Bacillus cereus,microbial growth,,,MIC,3.13 µM
CCCCCCCCCCCC(=O)OC[C@H]1O[C@@H](n2cc(C)c(=O)[nH]c2=O)C[C@@H]1O,Bacillus cereus,"microbial killing, broth dilution",,,MBC,8 µg/mL
COC[C@H](NC(=O)OCc1ccccc1)C(=O)N[C@@H](Cc1ccccc1)C(=O)N[C@@H](CC(C)C)C(=O)C(=O)Nc1ccccc1,RPMI-8226,"cell growth or viability, MTS",,72 h,IC50,437 nM
CCC1(c2ccc(N)cc2)CCC(=O)NC1=O (centres unmarked),OVCAR-3,"cell growth or viability, CCK-8",,48 h,IC50,> 50000 nM
CCN1CCN(c2cc3c(cc2F)c(=O)c(C(=O)O)cn3C2CC2)CC1,Salmonella enterica,microbial growth,CHOLERAESUIS,"20 h, pH 7",MIC,0.0625 µg/mL
O=c1[nH]cc(F)c(=O)[nH]1,Shigella dysenteriae,"microbial killing, broth dilution",,48 h,MBC,8 µg/mL
CO/N=C(\C(=O)N[C@@H]1C(=O)N2C(C(=O)O)=C(CSc3nc(=O)c(=O)[nH]n3C)CS[C@H]12)c1csc(N)n1,Salmonella enterica,microbial growth,CHOLERAESUIS,"20 h, pH 7",MIC,0.0625 µg/mL
CC(C=CC(O)=C1C(=O)CNC1=O)=CC(C)C1OC2(C)OC(C(O)C=C2C)C1C (centres unmarked),Bacillus cereus,microbial growth,,,MIC,> 100 µM
